# High-throughput results from PubChem BioAssay.
# S1P1 ag pot = S1P1 agonists and agonism potentiators, primary screen, cell-based, primary and confirmation screens, CRE-bla reporter; S1P1 CRE-bla cells, forskolin, beta-lactamase FRET, potentiator mode; S1P1 agonist co-added at EC20, 2 nM; 100% = saturating reference agonist, 0% = basal; 56,000 compounds, 0.57% hits; activation, % at 9.5 µM;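 active = activation above a cutoff set at the mean activation of all tested compounds plus 3 SD, cut at about 54% in these data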;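 note: forskolin at 4 µM as EC80 and the EC20 agonist is SEW2871; 100% = SEW2871 at its EC100 plus forskolin at EC80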
# Target sequence (P21453 whole entry, looked up): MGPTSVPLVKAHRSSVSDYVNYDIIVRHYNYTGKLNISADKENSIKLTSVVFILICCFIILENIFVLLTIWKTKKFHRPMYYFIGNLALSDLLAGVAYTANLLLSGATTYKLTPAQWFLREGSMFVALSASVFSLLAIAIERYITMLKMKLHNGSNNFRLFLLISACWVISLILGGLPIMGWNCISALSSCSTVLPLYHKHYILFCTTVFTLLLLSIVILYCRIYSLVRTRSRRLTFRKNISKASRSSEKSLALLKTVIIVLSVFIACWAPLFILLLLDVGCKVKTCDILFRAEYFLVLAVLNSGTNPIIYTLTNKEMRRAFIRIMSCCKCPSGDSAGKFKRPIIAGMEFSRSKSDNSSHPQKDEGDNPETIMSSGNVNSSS
# S1P3 agonist = human S1P3 receptor agonists, primary screen, cell-based, primary and confirmation, NFAT-BLA reporter | Sphingosine 1-phosphate receptor 3 (Homo sapiens), Q99500 | S1P3 NFAT-BLA reporter cells, agonism, FRET ratio; relative to 1 µM S1P, basal subtracted | activation, % at 4.5 µM | 60,000 compounds, 0.1% hits;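 active = activation above the screen-wide mean plus 3 SD, cut at about 4.5% in these data, passing the limit was not always enough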
#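 Benchmarks: high control 1 µM S1P / System: stable CHO line with human S1P3, Gα16, NFAT-BLA reporter / Dosing: single compound concentration, 4.5 µM final / Timing: 4 h compound at 37 °C, 2 h substrate at RT / Measured by: FRET β-lactamase substrate fluorescence, excitation 405 nm, 460/535 nm emission ratio, background-subtracted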
# M1 antag = antagonists of rat M1 muscarinic receptor. AID 628, 2007. CHO-M1 cells, Fluo-4 calcium, ACh EC80 antagonist mode; stronger effect = lower value. Muscarinic acetylcholine receptor M1 (Rattus norvegicus), P08482. 64,000 compounds, 3.4% hits. B-score at 10 µM;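 active = calcium fluorescence response, raw or row-and-column corrected B-score, differing from the plate sample mean either way at a set confidence level, mostly lower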
# D1 allo mod = D1 CRE-luciferase signal change, two-sided – cell-based, HEK293 D1, dopamine EC30, D1 allosteric modulator project, primary screen | D(1A) dopamine receptor (Homo sapiens), P21728 | dopamine EC30 potentiation; actives deviate in either direction | B-score at 10 µM | 58,000 compounds, 5.9% hits | AID 641, 2007;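 active = luminescence count or its row- and column-corrected plate score outside the 99.7% band of the plate's sample wells, on either side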
# M1 ag = M1 muscarinic receptor agonists, primary screen, CHO-M1 cells, Fluo-4 calcium, agonist mode; B-score at 10 µM; 64,000 compounds, 3% hits; Muscarinic acetylcholine receptor M1; Fluo-4 calcium fluorescence; stronger effect = higher value;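 active = fluorescence rise, raw or as B-score row- and column-corrected plate score, outside the 99.7% band of its plate's samples, either direction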
# M1 ag confirm = rat M1 muscarinic receptor agonists, confirmation, CHO-M1 cells, Fluo-4 calcium, duplicate retest | shares compounds with M1 ag | Fluo-4 calcium fluorescence, agonist mode; actives lie on both sides | fluorescence change (max-min) at 10 µM | 1,700 compounds, 19% hits;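 active = fluorescence change differs from the solvent-only DMSO control mean at a set confidence level in both duplicate runs; inconclusive = differs from solvent-only control mean in just one of two runs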;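 note: an EC20 dose of acetylcholine follows compound addition during the same imaging run; raw fluorescence intensity difference in instrument units with no normalization to controls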
# M4 agonist ctr = agonist activity at rat M4 receptor, confirmation, counter-screen for M1 allosteric modulator project, cell-based, agonist mode; shares compounds with M1 ag; CHO M4/Gqi5 cells, Fluo-4 calcium fluorescence; actives lie on both sides; fluorescence change (max-min) at 10 µM; 1,700 compounds, 9% hits; AID 1741, 2009;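 active = fluorescence change differing from the plate's solvent-only control wells at 99.7% confidence in both duplicates, whether higher or lower; inconclusive = differs from solvent controls in only one of two duplicates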
# Active calls of the source: *; ? = inconclusive; / = no result shown. Rows were chosen to be rich in hits. Some 11% of all compounds tested hit in one or more screens of this group.
SMILES,S1P1 ag pot,S1P3 agonist,M1 antag,D1 allo mod,M1 ag,M1 ag confirm,M4 agonist ctr
c1ccc(N2CCN(c3nnc(Cc4cccnc4)c4ccccc34)CC2)nc1,-2,-1,-2.9,/,3.6*,-12,?
COc1cc(C)c(S(=O)(=O)NCc2cccs2)cc1C,5,0,0.31,0.19,-0.39,/,/
COc1ccc(CCNc2oc(COc3ccc(Br)cc3)nc2C#N)cc1OC,/,/,-0.38,/,4.9*,-24*,-72*
CC(=Nc1ccc(O)cc1)c1sc2ccccc2c1O,18,-1,-0.43,-0.58,36*,7.2,7.9
Cc1ccc2[nH]c(=O)c(CN(Cc3ccccc3Cl)C(=O)N3CCOCC3)cc2c1,-5,0,0.44,-0.37,2.2*,-29*,-82*
Cc1oc2c(c1C(=O)NC(Cc1c[nH]c3ccccc13)C(=O)O)CCCC2 (centres undefined),-28,0,-0.0048,0.12,0.51,/,/
CCc1nnc(NC(=O)CCC(=O)N2CCN(CCOc3ccc(C)cc3)CC2)s1,-10,-1,-0.41,/,5.1*,-3.6,-26
CC1CCCCN1S(=O)(=O)c1ccc(C(=O)Nc2nnc(-c3ccccc3Cl)o2)cc1 (centres undefined),17,-1,0.015,2.5,-2.5*,?,-45
CCOC(=O)C1=C(C)N=c2s/c(=C/c3ccco3)c(=O)n2C1c1cccc(OC)c1 (centres undefined),-7,-2,0.034,-0.6,0.67,/,/
CS(=O)(=O)N(CCc1ccccc1)CC(=O)NCc1ccccn1,7,-2,-0.011,0.31,0.26,/,/
CCN(C(=O)c1cnc(N2CCN(c3ncccn3)CC2)c2ccccc12)c1cccc(Cl)c1,-18,-1,-0.78,-1.4,3.3*,-19,?
CC(C)CC1N=C2c3ccccc3N=C(SCc3cc(=O)n4ccccc4n3)N2C1=O (centres undefined),-67,0,/,/,/,/,/
O=C(CSc1nc(-c2ccco2)cc(C(F)(F)F)n1)NCCCn1ccnc1,-23,-1,-0.93,0.035,10*,3.4,-2
O=C(O)c1ccccc1-c1ccc(/C=c2\sc3nc4cc(Br)cnc4n3c2=O)o1,/,/,-0.47,-0.13,53*,136*,?
Cc1ccc(-c2csc(N(CCCN3CCOCC3)C(=O)c3ccco3)n2)cc1,2,0,0.42,-0.12,2.3,/,/
Cn1c(SCC(=O)N2CCCCCC2)nc2c([nH]c3ccccc32)c1=O,/,/,-2.3,0.47,0.28,/,/
COc1cc(-c2nnc3sc(Cc4ccccc4)nn23)cc(OC)c1OC,-25,0,-0.02,0.46,-0.1,/,/
CCC1(C)Cc2c(sc3c2c(=O)n(C)c2nnc(SCc4ccccc4)n32)CO1 (centres undefined),7,20,0.15,/,-0.003,/,/
CCOC(=O)c1ccc(NC(=O)c2ccc(C)c(S(=O)(=O)N3CCOCC3)c2)cc1,/,/,-3.1*,-6.6*,16*,11,-27
O=C(CN1C(=O)COc2ccc(Cl)cc21)N1CCc2ccccc21,-19,4,-0.41,1.1,-0.2,/,/
NC1=CC(=O)c2cccc3cccc1c23,-7,0,-0.76,-0.029,53*,371*,440*
CC1Cc2ccccc2N1C(=O)CN1C(=O)NC(C)(c2ccc3c(c2)OCCO3)C1=O (centres undefined),-4,0,1.4,0.39,5.6*,14,-17
O=c1oc(-c2ccco2)nc2ccccc12,-22,-1,0.046,0.29,0.24,/,/
Cc1ccc(-c2csc3nnc(SCC(=O)Nc4cccc(C)n4)n23)cc1,2,-1,-0.63,0.45,3.9*,?,-13
COc1cccc(NC(=O)C2CCCN(S(=O)(=O)c3cccc4cccnc34)C2)c1 (centres undefined),-22,0,0.15,4.4,3.1*,?,-25
SMILES,S1P1 ag pot,S1P3 agonist,M1 antag,D1 allo mod,M1 ag,M1 ag confirm,M4 agonist ctr
C=CCOn1c(=O)c(C)[n+]([O-])c2ccccc21,/,-1,-0.94,-0.17,0.69,/,/
CCC(Sc1nc(N)c(NC(=O)c2ccc(OC)c(OC)c2)c(=O)[nH]1)C(=O)OC (centres undefined),1,0,0.74,-0.043,0.98,/,/
COc1ccccc1NC(=O)N1CCCC1C(=O)NC12CC3CC(CC(C3)C1)C2 (centres undefined),-17,0,0.016,1.2,-0.12,/,/
CCN1CCN(C(=O)c2cc3nc(-c4ccccc4)cc(C(F)(F)F)n3n2)CC1,/,-1,0.79,-0.33,-0.039,/,/
O=C(Nc1cccc(F)c1)c1c(F)c(F)c(F)c(F)c1F,25,0,-1,-0.94,3.7*,-0.43,-58
O=S(=O)(NCCCCCNS(=O)(=O)c1ccccc1)c1ccccc1,3,-1,-1.3,1.2,-1.7*,16,-6.8
O=C(Nc1ccccc1NC(=O)c1c(F)c(F)c(F)c(F)c1F)c1c(F)c(F)c(F)c(F)c1F,-14,-1,-1.6,-1.1,2.9*,-4.4,?
Cc1cc(=O)oc2ccc(OC(=O)c3cccc(S(=O)(=O)N4CCOCC4)c3)cc12,/,0,-0.6,-0.4,4.8*,?,-38
COc1cccc(C2C(C(=O)OCc3ccccc3)=C(C)Nc3ncnn32)c1OC (centres undefined),-7,-1,-0.23,0.13,-1.8,/,/
O=C1CC(c2ccccc2)n2nc(N3C(=O)c4ccccc4C3=O)nc2N1 (centres undefined),7,-5,0.73,-0.088,0.75,/,/
COc1ccc(C(C)=O)c(Oc2nc(CN3CCOCC3)nc3scc(-c4cccs4)c23)c1,-25,0,-1.3,0.72,45*,-14,-47
O=C(Nc1c(F)c(F)c(F)c(F)c1F)C1CCCCC1,-21,0,-0.34,-0.6,0.03,/,/
CCc1ccc(S(=O)(=O)NCc2cn3c(C)csc3n2)s1,-8,-1,-1.6,-0.96,-3.1*,-7.5,-27
Cc1cccc(N(CC(=O)NC2CCCCC2)C(=O)CCC(=O)Nc2cc(C)ccn2)c1,4,-1,0.34,-2.1,-0.12,/,/
COc1ccc(-c2nc(CSCC(=O)NCC3CCCO3)c(C)o2)cc1OC (centres undefined),-34,0,0.66,1.7,0.8,/,/
CC(=O)COc1ccc2c3c(c(=O)oc2c1C)CCCCC3,-11,1,-1.6,4.2,-0.33,/,/
